Results as given in ChEMBL document CHEMBL3272112, “Cycloalkanones. 8. Hypocholesterolemic activity of long-chain ketones related to pentadecanone” (J Med Chem, 1976).

Tests used:
[1] = Toxicity in CF1 mouse; format: organism-based; conditions: in vivo
Method in brief: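 Male CF1 mice; acute lethality measured and LD50 calculated by the Litchfield and Wilcoxon method.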

[2] = species on record: Rattus norvegicus; test: Disruption of rat liver lysosomal membrane assessed as free acid phosphatase activity at 5 mg per gram of tissue measured after 1 hr (reference value: 100 +/- 16%); format: functional, tissue-based
Method in brief: (§1)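 10% rat liver homogenate incubated with Hanke's buffer pH 7.2 and drug suspension in 1% CMC in a shaker at 37°C; aliquot removed after 1 hr and percent free (unbound) acid phosphatase activity determined as an index of lysosomal membrane rupture.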

[3] = species on record: Rattus norvegicus; test: Disruption of rat liver lysosomal membrane assessed as free acid phosphatase activity at 10 mg per gram of tissue measured after 1 hr (reference value: 100 +/- 16%); format: functional, tissue-based; method in brief: as §1
[4] = system: Rattus norvegicus; test: Hypocholesterolemic activity in Sprague-Dawley rat assessed as serum cholesterol level at 5 mg/kg/day, po administered via intubation measured on day 4 by Liebermann-Burchard method relative to control; format: functional
Method in brief: (§2)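 Male Sprague-Dawley rats given compound homogenized in 1% CMC once daily at 11:00 a.m. by oral intubation needle (0.2 cc), doses calculated on weekly body weights; tail-vein blood drawn 24 h after last dose; nonhemolyzed serum (30 μ) assayed by modified Liebermann-Burchard method; N = 8; % of control, mean ± SD; Student's t test.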

[5] = system: Rattus norvegicus; test: Toxicity in Sprague-Dawley rat assessed as increase in body weight at 10 mg/kg/day measured on day 16 (reference value: 195 +/- 16%); format: organism-based; conditions: in vivo
[6] = system: Rattus norvegicus; test: Toxicity in Sprague-Dawley rat assessed as effect on glycogen level in liver at 10 mg/kg/day measured after 16 days (reference value: 100 +/- 26%); format: organism-based; conditions: in vivo, 384 h
[7] = system: Rattus norvegicus; test: Toxicity in Sprague-Dawley rat assessed as food intake at 5 mg/kg/day measured after 1 week (reference value: 20.9 +/- 4.9 g/day); format: organism-based; conditions: in vivo, 168 h
[8] = system: Rattus norvegicus; test: Toxicity in Sprague-Dawley rat assessed as increase in body weight at 5 mg/kg/day administered for 16 days measured on day 16 post last dose (reference value: 195 +/- 16%); format: organism-based; conditions: in vivo, 384 h
[9] = system: Rattus norvegicus; test: Hypocholesterolemic activity in Sprague-Dawley rat assessed as serum cholesterol level at 1 mg/kg/day, po administered via intubation measured on day 4 by Liebermann-Burchard method relative to control; format: functional; method in brief: as §2
[10] = system: Rattus norvegicus; test: Hypocholesterolemic activity in Sprague-Dawley rat assessed as serum cholesterol level at 50 mg/kg/day, po administered via intubation measured on day 10 by Liebermann-Burchard method relative to control; format: functional; method in brief: as §2
[11] = system: Rattus norvegicus; test: Toxicity in Sprague-Dawley rat assessed as increase in liver weight at 10 mg/kg/day administered for 16 days measured on day 16 post last dose relative to total body weight (reference value: 4.35 +/- 0.39%); format: organism-based; conditions: in vivo, 384 h
[12] = system: Rattus norvegicus; test: Hypocholesterolemic activity in Sprague-Dawley rat assessed as serum cholesterol level at 20 mg/kg/day, po administered via intubation measured on day 16 by Liebermann-Burchard method relative to control; format: functional; method in brief: as §2
[13] = system: Rattus norvegicus; test: Toxicity in Sprague-Dawley rat assessed as atrophy of vesicular gland at 10 mg/kg/day administered for 16 days measured on day 16 post last dose; format: organism-based; conditions: in vivo, 384 h
[14] = system: Rattus norvegicus; test: Toxicity in Sprague-Dawley rat assessed as increase in body weight at 1 mg/kg/day administered for 16 days measured on day 16 post last dose (reference value: 195 +/- 16%); format: organism-based; conditions: in vivo, 384 h
[15] = species on record: Rattus norvegicus; test: Disruption of rat liver cell membrane assessed as unlysed cells at 10 mg per gram of tissue measured at 2 hrs (reference value: 77 +/- 8%); format: functional
Method in brief: (§3)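 Rat liver 10% homogenate in 0.25 M sucrose + 0.001 M EDTA, pH 7.2, incubated at 37°C with Hanke's buffer pH 7.2 and drug suspended in 1% CMC (dose as mg drug per g wet liver); turbidity read as absorbance at 660 nm over 0–4 hr, falling absorbance taken as lysis; expressed as % unlysed cells; vehicle 1% CMC control.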

[16] = species on record: Rattus norvegicus; test: Disruption of rat liver cell membrane assessed as unlysed cells at 25 mg per gram of tissue measured at 15 mins (reference value: 91 +/- 6%); format: functional; method in brief: as §3
[17] = system: Rattus norvegicus; test: Hypocholesterolemic activity in Sprague-Dawley rat assessed as serum cholesterol level at 10 mg/kg/day, po administered via intubation measured on day 16 by Liebermann-Burchard method relative to control; format: functional; method in brief: as §2
[18] = species on record: Rattus norvegicus; test: Disruption of rat liver cell membrane assessed as unlysed cells at 5 mg per gram of tissue measured at 4 hrs (reference value: 17 +/- 4%); format: functional; method in brief: as §3
[19] = system: Rattus norvegicus; test: Hypocholesterolemic activity in Sprague-Dawley rat assessed as serum cholesterol level at 1 mg/kg/day, po administered via intubation measured on day 10 by Liebermann-Burchard method relative to control; format: functional; method in brief: as §2
[20] = system: Rattus norvegicus; test: Toxicity in Sprague-Dawley rat assessed as effect on lipid level in liver at 10 mg/kg/day measured after 16 days (reference value: 100 +/- 13%); format: organism-based; conditions: in vivo, 384 h
[21] = species on record: Rattus norvegicus; test: Disruption of rat liver cell membrane assessed as unlysed cells at 25 mg per gram of tissue measured at 4 hrs (reference value: 17 +/- 4%); format: functional; method in brief: as §3
[22] = system: Rattus norvegicus; test: Toxicity in Sprague-Dawley rat assessed as food intake at 50 mg/kg/day measured after 2 weeks (reference value: 24.8 +/- 1.1 g/day); format: organism-based; conditions: in vivo, 336 h
[23] = system: Rattus norvegicus; test: Hypocholesterolemic activity in Sprague-Dawley rat assessed as serum cholesterol level at 50 mg/kg/day, po administered via intubation measured on day 16 by Liebermann-Burchard method relative to control; format: functional; method in brief: as §2
[24] = species on record: Rattus norvegicus; test: Disruption of rat liver cell membrane assessed as unlysed cells at 10 mg per gram of tissue measured at 1 hr (reference value: 90 +/- 4%); format: functional; method in brief: as §3
[25] = system: Rattus norvegicus; test: Effect on serum triglyceride level in Sprague-Dawley rat at 20 mg/kg/day measured on day 14 (reference value: 100 +/- 21%); format: functional
[26] = species on record: Rattus norvegicus; test: Disruption of rat liver cell membrane assessed as unlysed cells at 10 mg per gram of tissue measured at 30 mins (reference value: 93 +/- 7%); format: functional; method in brief: as §3
[27] = system: Rattus norvegicus; test: Hypocholesterolemic activity in Sprague-Dawley rat assessed as serum cholesterol level at 20 mg/kg/day, po administered via intubation measured on day 4 by Liebermann-Burchard method relative to control; format: functional; method in brief: as §2
[28] = system: Rattus norvegicus; test: Hypocholesterolemic activity in Sprague-Dawley rat assessed as serum cholesterol level at 20 mg/kg/day, po administered via intubation measured on day 10 by Liebermann-Burchard method relative to control; format: functional; method in brief: as §2
[29] = system: Rattus norvegicus; test: Toxicity in Sprague-Dawley rat assessed as food intake at 1 mg/kg/day measured after 1 week (reference value: 20.9 +/- 4.9 g/day); format: organism-based; conditions: in vivo, 168 h
[30] = system: Rattus norvegicus; test: Toxicity in Sprague-Dawley rat assessed as increase in body weight at 20 mg/kg/day administered for 16 days measured on day 16 post last dose (reference value: 195 +/- 16%); format: organism-based; conditions: in vivo, 384 h
[31] = species on record: Rattus norvegicus; test: Disruption of rat liver cell membrane assessed as unlysed cells at 25 mg per gram of tissue measured at 2 hrs (reference value: 77 +/- 8%); format: functional; method in brief: as §3
[32] = system: Rattus norvegicus; test: Toxicity in Sprague-Dawley rat assessed as food intake at 5 mg/kg/day measured after 2 weeks (reference value: 24.8 +/- 1.1 g/day); format: organism-based; conditions: in vivo, 336 h
[33] = system: Rattus norvegicus; test: Toxicity in Sprague-Dawley rat assessed as food intake at 20 mg/kg/day measured after 1 week (reference value: 20.9 +/- 4.9 g/day); format: organism-based; conditions: in vivo, 168 h

Compound `CCCCCCCCCCCCCCC(C)=O` has an LD50 [1] of 1750 mg/kg, an Activity [2] of 85% and an Activity [3] of 89%. The Activity [4] was 74%, the Activity [5] was 228% and the Activity [6] was 105%. For the same compound, the Activity [7] was 21.8 g/day, the Activity [8] was 244% and the Activity [9] was 82%. It also gave an Activity [10] of 74%, an Activity [11] of 4.39% and an Activity [12] of 69%. For the same compound, the Activity [13] was “Non-toxic”, the Activity [14] was 229% and the Activity [15] was 77%. It also gave an Activity [16] of 97%, an Activity [17] of 58% and an Activity [18] of 17%. For the same compound, the Activity [19] was 80%, the Activity [20] was 101% and the Activity [21] was 18%. The Activity [22] was 25.6 g/day, the Activity [23] was 68% and the Activity [24] was 92%. It also gave an Activity [25] of 101%, an Activity [26] of 95% and an Activity [27] of 74%. It also gave an Activity [28] of 76%, an Activity [29] of 22.3 g/day and an Activity [30] of 225%. For the same compound, the Activity [31] was 85%, the Activity [32] was 26.3 g/day and the Activity [33] was 21.4 g/day.
